This note sets out measurements from publication PMC7096758 (Heliyon, 2020).

The nature of data set [1]: Cytotoxicity in mammalian cells. The class given is cell-based, BALB/c mice. Particulars: BALB/c, mouse, bone marrow-derived macrophages (BMDM). In outline:
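Bone-marrow cells from BALB/c mice were differentiated for 7 days at 37 °C, 5% CO2. The medium was DMEM with 10% FBSi, 1% NEAA and 10% L929-conditioned medium. The resulting macrophages were exposed to test compound at up to 40 μM for 24 h. Viability was measured by resazurin assay. CC50 was calculated from percent viability relative to untreated control.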

Data set [2] relates to L. infantum promastigotes. Briefly: Activity against promastigotes. The class given is cell-based. Particulars: Leishmania infantum, 24 h, read-out: IC50 L. infantum (P). In outline:
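L. infantum MHOM/MA/67/ITMAP263 promastigotes were grown at 25 °C for at most 10 passages in RPMI with 10% FBSi and 5 mM HEPES, pH 7.4. Late-exponential cells were seeded at 3×10^6 cells/mL and exposed for 24 h to test compound (DMSO stock diluted in RPMI), in triplicate. Controls were 0.5% DMSO and amphotericin B. Resazurin fluorescence gave viability and IC50 was fitted.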

Data set [3] relates to L. major promastigotes. Briefly: Activity against promastigotes. In kind it is cell-based. As to conditions: Leishmania major, 24 h, read-out: IC50 L. major (P). In outline: (§1)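 Promastigotes of L. major MHOM/SA/85/JISH118 or L. amazonensis MHOM/BR/LTB0016 were kept at 25 °C for at most 10 passages in Schneider's with 10% FBSi, 2% human urine and 5 mM HEPES. Late-exponential cells were seeded at 3×10^6 cells/mL. They were treated 24 h with test compound (DMSO stock diluted in Schneider's), in triplicate. Controls were 0.5% DMSO and amphotericin B. Resazurin read-out; IC50 fitted.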

In data set [4] the test system is L. amazonensis promastigotes. Briefly: Activity against promastigotes. In kind it is cell-based. Particulars: Leishmania amazonensis, 24 h, read-out: IC50 L. amazonensis (P). In outline: as §1
The test system of data set [5] is L. infantum axenic amastigotes. Put plainly: Activity against axenic amastigotes. In kind it is cell-based. Particulars: Leishmania infantum, 24 h, read-out: IC50 L. infantum (AA). In short, it runs like this:
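L. infantum axenic amastigotes came from parasites recently recovered from infected mouse spleen. They were kept at 37 °C, 5% CO2 in MAA with 20% iFBS, 2 mM Glutamax and 0.023 mM hemin. Cells were seeded at 1.5×10^5 per well in MAA20. Test compound was dissolved in DMSO and diluted in medium for 24 h, in triplicate. Controls were 0.5% DMSO and amphotericin B. Viability was read by resazurin fluorescence and IC50 fitted.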

Data set [6] deals with L. infantum intracellular amastigotes. Briefly: IC50 against Leishmania intracellular amastigotes in infected macrophages. As to conditions: CC50 BMDM versus IC50 intracellular amastigotes. The class given is cell-based, Leishmania infantum. In short, it runs like this: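 Ratio of BMDM CC50 (resazurin, 24 h) to intracellular IC50. For IC50, BALB/c BMDM were infected 3 h with stationary-phase L. infantum promastigotes (10:1), then washed. After 24 h, test compound in DMEM was added for 24 h, with 0.5% DMSO and amphotericin B controls. Cells were fixed, DAPI/CellMask stained and imaged automatically. IC50 was derived from percent infected macrophages.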

In general, CC50 refers to the concentration at which the toxic effect on the cells reaches its halfway point. For orientation: IC50 means the concentration that gives 50% inhibition. `CC1(C)CC(=O)c2cc(CNC(=O)/C=C/c3cccs3)ccc2N1` [Compound 14f, (E)-N-((2,2-dimethyl-4-oxo-1,2,3,4-tetrahydroquinolin-6-yl)methyl)-3-(thiophen-2-yl)acrylamide] displayed a CC50 at 24 h in data set [1] greater than 40 µM. In addition, the IC50 in data set [2], in data set [3] and in data set [4] was greater than 20 µM in each case.

Take `C/C=C(\C)C(=O)NCc1ccc2c(c1)C(=O)CC(C)(C)N2` [Compound 14c, (E)-N-((2,2-dimethyl-4-oxo-1,2,3,4-tetrahydroquinolin-6-yl)methyl)-2-methylbut-2-enamide]: in data set [1], the CC50 at 24 h is greater than 40 µM. Also, the IC50 in data set [2], in data set [3] and in data set [4] was greater than 20 µM throughout.

In data set [1], `C[C@@H]1[C@H](O)[C@@H](C)/C=C/C=C/C=C/C=C/C=C/C=C/C=C/[C@H](O[C@@H]2O[C@H](C)[C@@H](O)[C@H](N)[C@@H]2O)C[C@@H]2O[C@](O)(C[C@@H](O)C[C@@H](O)[C@H](O)CC[C@@H](O)C[C@@H](O)CC(=O)O[C@H]1C)C[C@H](O)[C@H]2C(=O)O` [Amphotericin B, reference compound] gave a CC50 at 24 h of 4.37 ± 0.97 µM. The half-maximal inhibitory concentration (IC50) in data set [2] came to 0.18 ± 0.09 µM; in data set [5] it was 0.4 ± 0.3 µM; in data set [3], 0.17 ± 0.08 µM; in data set [4] it was 0.2 ± 0.06 µM.

With `Cc1ccc(Cc2ccc3c(c2)C(=O)CC(C)(C)O3)cc1` [Compound 21, 2,2-dimethyl-6-(4-methylbenzyl)chroman-4-one], the concentration for half-maximal inhibition (IC50) in data set [2], in data set [3] and in data set [4] was greater than 20 µM each time.

`C/C=C(\CO)C(=O)NCc1ccc2c(c1)C(=O)CC(C)(C)N2` [Compound 14g, (E)-N-((2,2-dimethyl-4-oxo-1,2,3,4-tetrahydroquinolin-6-yl)methyl)-2-(hydroxymethyl)but-2-enamide]: the IC50 in data set [2], in data set [3] and in data set [4] was greater than 20 µM in each case.

As for `C/C=C(\CO)C(=O)OCc1ccc2c(c1)C(=O)CC(C)(C)O2` [Compound 12a, (2,2-dimethyl-4-oxochroman-6-yl)methyl (E)-2-(hydroxymethyl)but-2-enoate], the half-maximal inhibitory concentration (IC50) in data set [2], in data set [3] and in data set [4] was greater than 20 µM each time.

`C/C=C/C(=O)NCc1ccc2c(c1)C(=O)CC(C)(C)N2` [Compound 14b, (E)-N-((2,2-dimethyl-4-oxo-1,2,3,4-tetrahydroquinolin-6-yl)methyl)but-2-enamide] registered a CC50 at 24 h in data set [1] greater than 40 µM. Besides, the half-inhibitory concentration (IC50) in data set [2], in data set [3] and in data set [4] was greater than 20 µM in each case.

In turn, `CCCCCCCCNCc1ccc2c(c1)C(=O)CC(C)(C)O2` [Compound 13c, 2,2-dimethyl-6-((octylamino)methyl)chroman-4-one] yielded a CC50 at 24 h in data set [1] of 40.2 ± 5.7 µM. The half-inhibitory concentration (IC50) in data set [5] is 25.3 ± 2.1 µM. In data set [6], this compound yielded a selectivity index of 1.6.

`CC(C)=CC(=O)NCc1ccc2c(c1)C(=O)CC(C)(C)N2` [Compound 14d, N-((2,2-dimethyl-4-oxo-1,2,3,4-tetrahydroquinolin-6-yl)methyl)-3-methylbut-2-enamide]: the 50% cytotoxic concentration (CC50) at 24 h in data set [1] is greater than 40 µM. Further, the IC50 in data set [2], in data set [3] and in data set [4] was greater than 20 µM each time.

`CC1(C)CC(=O)c2cc(CNC(=O)C/C=C/c3ccccc3)ccc2N1` [Compound 14e, (E)-N-((2,2-dimethyl-4-oxo-1,2,3,4-tetrahydroquinolin-6-yl)methyl)-4-phenylbut-3-enamide] registered a cytotoxic concentration (CC50) at 24 h in data set [1] greater than 40 µM. The 50% inhibitory concentration (IC50) is greater than 20 µM in data set [3] and 10 to 20 µM in data set [4].

As to `C/C=C(\CO)C(=O)NCc1ccc2c(c1)C(=O)CC(C)(C)O2` [Compound 13a, (E)-N-((2,2-dimethyl-4-oxochroman-6-yl)methyl)-2-(hydroxymethyl)but-2-enamide], the IC50 in data set [2], in data set [3] and in data set [4] was greater than 20 µM in each case.
